For assay [1], the species on record is Rattus norvegicus. The experiment in a line: Selectivity ratio of Ki for rat alpha7 nAChR to Ki for rat alpha4beta2 nAChR.
Assay [2] addresses Neuronal acetylcholine receptor; alpha4/beta2 (Rattus norvegicus, UniProt P09483+P12390). Kind of assay: Displacement of [3H]epibatidine form alpha4beta2 nAChR in rat cortex. In a few lines:
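Radioligand binding in rat cortex tissue using [³H]-epibatidine to label α4β2 sites. Ki reported as the mean (% coefficient of variation) of three independent determinations.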

Assay [3] deals with Neuronal acetylcholine receptor subunit alpha-7 (Rattus norvegicus, UniProt Q05941). Kind of assay: Displacement of [3H]alpha-bungarotoxin form alpha7 nAChR in rat cortex.
Chain of Neuronal acetylcholine receptor subunit alpha-7 (Q05941 whole entry): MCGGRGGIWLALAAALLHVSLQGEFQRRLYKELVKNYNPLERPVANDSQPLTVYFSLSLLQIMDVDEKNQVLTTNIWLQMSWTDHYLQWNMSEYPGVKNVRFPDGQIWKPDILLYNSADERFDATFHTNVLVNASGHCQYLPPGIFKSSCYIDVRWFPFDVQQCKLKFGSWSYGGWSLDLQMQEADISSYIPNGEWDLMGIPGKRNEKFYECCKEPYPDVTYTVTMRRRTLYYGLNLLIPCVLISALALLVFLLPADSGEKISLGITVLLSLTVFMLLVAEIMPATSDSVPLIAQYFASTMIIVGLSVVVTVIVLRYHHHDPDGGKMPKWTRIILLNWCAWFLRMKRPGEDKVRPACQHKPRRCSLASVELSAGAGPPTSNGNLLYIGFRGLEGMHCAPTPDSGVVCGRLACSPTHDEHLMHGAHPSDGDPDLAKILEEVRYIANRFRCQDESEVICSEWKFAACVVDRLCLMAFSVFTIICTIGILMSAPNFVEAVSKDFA

Each structure is given as a SMILES string.

Chain of Neuronal acetylcholine receptor; alpha4/beta2 (P09483 whole entry): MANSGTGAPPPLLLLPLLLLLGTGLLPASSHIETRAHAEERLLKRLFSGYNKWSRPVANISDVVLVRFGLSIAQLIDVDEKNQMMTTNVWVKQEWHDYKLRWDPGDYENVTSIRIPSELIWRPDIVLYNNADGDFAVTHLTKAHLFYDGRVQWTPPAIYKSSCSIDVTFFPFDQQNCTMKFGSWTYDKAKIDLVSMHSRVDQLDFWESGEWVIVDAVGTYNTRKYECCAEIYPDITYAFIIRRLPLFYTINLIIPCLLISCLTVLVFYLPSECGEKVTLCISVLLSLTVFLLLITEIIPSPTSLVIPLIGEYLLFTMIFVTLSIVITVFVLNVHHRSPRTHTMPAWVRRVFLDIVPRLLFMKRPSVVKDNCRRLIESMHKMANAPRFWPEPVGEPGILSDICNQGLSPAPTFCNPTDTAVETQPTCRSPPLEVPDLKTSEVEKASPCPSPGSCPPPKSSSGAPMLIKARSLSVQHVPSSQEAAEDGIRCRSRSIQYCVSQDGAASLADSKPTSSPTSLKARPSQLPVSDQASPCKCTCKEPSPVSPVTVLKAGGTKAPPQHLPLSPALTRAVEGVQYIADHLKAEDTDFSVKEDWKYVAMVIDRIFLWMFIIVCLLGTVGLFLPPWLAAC
Chain of Neuronal acetylcholine receptor; alpha4/beta2 (P12390 whole entry): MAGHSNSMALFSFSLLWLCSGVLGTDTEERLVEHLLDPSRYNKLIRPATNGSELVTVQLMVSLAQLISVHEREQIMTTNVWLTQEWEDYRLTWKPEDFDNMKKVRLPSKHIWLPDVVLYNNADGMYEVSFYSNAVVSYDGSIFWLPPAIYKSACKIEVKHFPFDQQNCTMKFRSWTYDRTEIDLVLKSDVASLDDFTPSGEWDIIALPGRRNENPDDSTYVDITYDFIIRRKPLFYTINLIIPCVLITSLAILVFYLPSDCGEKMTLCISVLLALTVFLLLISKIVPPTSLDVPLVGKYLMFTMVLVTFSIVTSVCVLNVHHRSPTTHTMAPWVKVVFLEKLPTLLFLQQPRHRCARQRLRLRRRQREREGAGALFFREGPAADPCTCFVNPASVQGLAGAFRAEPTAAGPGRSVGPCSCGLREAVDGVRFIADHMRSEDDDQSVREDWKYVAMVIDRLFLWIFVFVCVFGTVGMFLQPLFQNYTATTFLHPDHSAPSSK

As for `c1cncc(N2CC3CC(C2)N3)c1`, the Ratio Ki in assay [1] was 24.3. In addition, the Ki – broadly, a dissociation constant, usually derived from enzyme kinetics or from competition with a known ligand – in assay [2] was 0.056 nM; in assay [3], 1.36 nM.
The like results for `Brc1ccc(N2CC3CC(C2)N3)cn1` were, in that order, 1300, 0.039 nM and 50.5 nM.
`O=[N+]([O-])c1ccc(N2CC3CC(C2)N3)cc1`: in assay [1], the Ratio Ki worked out at 23300. Moreover, the Ki in assay [2] was found to be 1.2 nM; in assay [3], 28000 nM.
Regarding `CN1C2CC1CN(c1ccc(Cl)nc1)C2`, the Ratio Ki in assay [1] came out at 46.5. Also, the Ki in assay [2] is 0.43 nM; in assay [3], 20 nM.
The like results for `Clc1ccc(N2CC3CC(C2)N3)nn1` were, in that order, 149, 0.168 nM and 25 nM.
Take `Clc1ccc(N2CC3CC(C2)N3)cn1`: the Ratio Ki in assay [1] is 178. Besides, the Ki in assay [2] was 0.023 nM; in assay [3] it was 4.1 nM.
